Measured values reported in ChEMBL document CHEMBL1123977, “Synthesis, receptor binding, and tissue distribution of (17 alpha,20E)- and (17 alpha,20Z)-21-[125I]iodo-19-norpregna-1,3,5(10), 20-tetraene-3,17-diol ” (1988).
Values joined by “and” are separate entries in the source; they are usually repeats but may differ in a detail not shown here. Equal entries are not always repeated.

Tests used:
[1] = system: Rattus norvegicus; assay: In vivo deiodination in 1 hour after administration of compound; assay type: functional
Procedure, shortened: (§1)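 In immature female Fischer rats given 3 μCi (111 kBq) of 125I-steroid iv, deiodination was estimated from thyroid PDK at 1, 2 or 5 h, or at 2 h with 60 μg co-injected estradiol. Thyroid uptake after [125I]NaI injection at the same time interval was taken as 100%.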

[2] = system: Rattus norvegicus; assay: In vivo deiodination in 2 hour after administration of compound; assay type: functional; procedure, shortened: as §1
[3] = system: Rattus norvegicus; assay: In vivo deiodination in 2 hour after administration of compound in presence of 60 microg of estradiol; assay type: functional; procedure, shortened: as §1
[4] = system: Rattus norvegicus; assay: In vivo deiodination in 5 hr after administration of compound; assay type: functional; procedure, shortened: as §1
[5] = system: Rattus norvegicus; assay: Mean uptake in adrenals 1 hr after intravenous injection of 3 microCi (111 kBq) of the compound; assay type: functional, Adrenal gland
Procedure, shortened: (§2)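 Immature female Fischer rats (24 days old, 55-60 g) had free access to food and water. They were warmed under an infrared lamp, then given 200 μL HPLC-purified 125I-labeled steroid (3 μCi, 111 kBq) in saline with 9% ethanol and 1% Tween 80 via the lateral tail vein. Where stated, 60 μg unlabeled estradiol was co-injected. Rats were killed at 1, 2 or 5 h. Tissues were KCl-washed, blotted, weighed and gamma-counted against a reference of the injectate. Results are PDK (% dose × kg/g), mean and SD of three rats.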

[6] = system: Rattus norvegicus; assay: Mean uptake in adrenals 2 hr after intravenous injection of 3 microCi (111 kBq); assay type: functional, Adrenal gland; procedure, shortened: as §2
[7] = species on record: Rattus norvegicus; assay: Effect of Co-injection with estradiol on the uterus to blood ratio (Co-injected with 60 microg of estradiol (E2)); assay type: functional
Procedure, shortened: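 Immature female Fischer rats (24 days, 55-60 g) received 3 μCi (111 kBq) 125I-labelled steroid iv via the lateral tail vein, in 200 μL 9% ethanol-saline with 1% Tween 80, co-injected with 60 μg unlabelled estradiol. Killed at 2 h. Uterus and blood were KCl-washed and gamma-counted as PDK. Ratio is the mean of three rats; % change is versus tracer-only animals.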

[8] = system: Rattus norvegicus; assay: Mean uptake in uterus 2 hr after intravenous injection of 3 microCi (111 kBq); assay type: functional
Procedure, shortened: (§3)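 Immature female Fischer rats (24 days old, 55-60 g), food and water free. 3 μCi (111 kBq) HPLC-purified 125I-labeled steroid given iv via lateral tail vein in 200 μL saline containing 9% ethanol and 1% Tween 80; receptor-saturation group co-injected with 60 μg unlabeled estradiol. Sacrificed at set times; uterus washed with 0.154 M KCl, blotted, weighed, gamma counted against injected reference; expressed as PDK (% dose × kg/g), mean of three rats.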

[9] = system: Rattus norvegicus; assay: Mean uptake in uterus 2 hr after intravenous injection of 3 uM Ci (111 kBq) in presence of 60 ug coinjected estradiol; assay type: functional; procedure, shortened: as §3
[10] = system: Rattus norvegicus; assay: Mean uptake in uterus 1 hr after intravenous injection of 3 microCi (111 kBq) of the compound; assay type: functional; procedure, shortened: as §2
[11] = system: Rattus norvegicus; assay: Mean uptake in uterus 5 hr after intravenous injection of 3 microCi (111 kBq); assay type: functional; procedure, shortened: as §3
[12] = system: Rattus norvegicus; assay: Mean uptake in blood 5 hr after intravenous injection of 3 microCi (111 kBq); assay type: functional; procedure, shortened: as §2
[13] = system: Rattus norvegicus; assay: Mean uptake in adrenals 2 hr after intravenous injection of 3 uM Ci (111 kBq) in presence of 60 ug coinjected estradiol; assay type: functional, Adrenal gland; procedure, shortened: as §2
[14] = system: Rattus norvegicus; assay: Mean uptake in adrenals 5 hr after intravenous injection of 3 microCi (111 kBq); assay type: functional, Adrenal gland; procedure, shortened: as §2
[15] = system: Rattus norvegicus; assay: Mean uptake in blood 2 hr after intravenous injection of 3 microCi (111 kBq); assay type: functional; procedure, shortened: as §2
[16] = system: Rattus norvegicus; assay: Mean uptake in blood 2 hr after intravenous injection of 3 microCi (111 kBq) in presence of 60 ug coinjected estradiol; assay type: functional; procedure, shortened: as §2
[17] = system: Rattus norvegicus; assay: Mean uptake in blood after intravenous injection of 3 microCi (111 kBq) of the compound; assay type: functional; procedure, shortened: as §2
[18] = system: Rattus norvegicus; assay: Mean uptake in brain 1 hr after intravenous injection of 3 microCi (111 kBq) of the compound; assay type: functional; procedure, shortened: as §2
[19] = system: Rattus norvegicus; assay: Mean uptake in brain 2 hr after intravenous injection of 3 microCi (111 kBq); assay type: functional; procedure, shortened: as §2
[20] = system: Rattus norvegicus; assay: Mean uptake in brain 2 hr after intravenous injection of 3 uM Ci (111 kBq) in presence of 60 ug coinjected estradiol; assay type: functional; procedure, shortened: as §2
[21] = system: Rattus norvegicus; assay: Mean uptake in kidneys 1 hr after intravenous injection of 3 microCi (111 kBq) of the compound; assay type: functional; procedure, shortened: as §2
[22] = system: Rattus norvegicus; assay: Mean uptake in kidneys 2 hr after intravenous injection of 3 microCi (111 kBq); assay type: functional; procedure, shortened: as §2
[23] = system: Rattus norvegicus; assay: Mean uptake in kidneys 2 hr after intravenous injection of 3 microCi (111 kBq) in presence of 60 ug coinjected estradiol; assay type: functional, Kidney; procedure, shortened: as §2
[24] = system: Rattus norvegicus; assay: Mean uptake in kidneys 5 hr after intravenous injection of 3 microCi (111 kBq); assay type: functional; procedure, shortened: as §2
[25] = system: Rattus norvegicus; assay: Mean uptake in liver 2 hr after intravenous injection of 3 microCi (111 kBq); assay type: functional; procedure, shortened: as §2
[26] = system: Rattus norvegicus; assay: Mean uptake in ovaries 5 hr after intravenous injection of 3 microCi (111 kBq); assay type: functional, Female gonad; procedure, shortened: as §2
[27] = system: Rattus norvegicus; assay: Mean uptake in spleen 1 hr after intravenous injection of 3 microCi (111 kBq) of the compound; assay type: functional; procedure, shortened: as §2
[28] = system: Rattus norvegicus; assay: Mean uptake in spleen 2 hr after intravenous injection of 3 microCi (111 kBq); assay type: functional; procedure, shortened: as §2
[29] = system: Rattus norvegicus; assay: Mean uptake in spleen 2 hr after intravenous injection of 3 microCi (111 kBq) in presence of 60 ug coinjected estradiol; assay type: functional; procedure, shortened: as §2
[30] = system: Rattus norvegicus; assay: Mean uptake in spleen 5 hr after intravenous injection of 3 microCi (111 kBq); assay type: functional; procedure, shortened: as §2
[31] = system: Rattus norvegicus; assay: Mean uptake in thyroid 2 hr after intravenous injection of 3 microCi (111 kBq); assay type: functional, Thyroid gland; procedure, shortened: as §2
[32] = system: Rattus norvegicus; assay: Mean uptake in thyroid 2 hr after intravenous injection of 3 microCi (111 kBq) in presence of 60 ug coinjected estradiol; assay type: functional, Thyroid gland; procedure, shortened: as §2
[33] = system: Rattus norvegicus; assay: Mean uptake in thyroid 1 hr after intravenous injection of 3 microCi (111 kBq) of the compound; assay type: functional, Thyroid gland; procedure, shortened: as §2
[34] = system: Rattus norvegicus; assay: Mean uptake in liver 2 hr after intravenous injection of 3 microCi (111 kBq) in presence of 60 ug coinjected estradiol; assay type: functional; procedure, shortened: as §2
[35] = system: Rattus norvegicus; assay: Mean uptake in liver 5 hr after intravenous injection of 3 microCi (111 kBq); assay type: functional; procedure, shortened: as §2
[36] = system: Rattus norvegicus; assay: Mean uptake in lungs 1 hr after intravenous injection of 3 microCi (111 kBq) of the compound; assay type: functional; procedure, shortened: as §2
[37] = system: Rattus norvegicus; assay: Mean uptake in lungs 2 hr after intravenous injection of 3 microCi (111 kBq); assay type: functional; procedure, shortened: as §2
[38] = system: Rattus norvegicus; assay: Mean uptake in lungs 2 hr after intravenous injection of 3 uM Ci (111 kBq) in presence of 60 ug coinjected estradiol; assay type: functional; procedure, shortened: as §2
[39] = system: Rattus norvegicus; assay: Mean uptake in lungs 5 hr after intravenous injection of 3 microCi (111 kBq); assay type: functional; procedure, shortened: as §2
[40] = system: Rattus norvegicus; assay: Mean uptake in muscle 1 hr after intravenous injection of 3 microCi (111 kBq) of the compound; assay type: functional, Muscle tissue; procedure, shortened: as §2
[41] = system: Rattus norvegicus; assay: Mean uptake in muscle 2 hr after intravenous injection of 3 microCi (111 kBq); assay type: functional, Muscle tissue; procedure, shortened: as §2
[42] = system: Rattus norvegicus; assay: Mean uptake in muscles 5 hr after intravenous injection of 3 microCi (111 kBq); assay type: functional, Muscle tissue; procedure, shortened: as §2
[43] = system: Rattus norvegicus; assay: Mean uptake in ovaries 1 hr after intravenous injection of 3 microCi (111 kBq) of the compound; assay type: functional, Female gonad; procedure, shortened: as §2
[44] = system: Rattus norvegicus; assay: Mean uptake in ovaries 2 hr after intravenous injection of 3 microCi (111 kBq); assay type: functional, Female gonad; procedure, shortened: as §2
[45] = system: Rattus norvegicus; assay: Mean uptake in ovaries 2 hr after intravenous injection of 3 microCi (111 kBq) in presence of 60 ug coinjected estradiol; assay type: functional, Female gonad; procedure, shortened: as §2
[46] = system: Rattus norvegicus; assay: Mean uptake in liver 1 hr after intravenous injection of 3 microCi (111 kBq) of the compound; assay type: functional; procedure, shortened: as §2

## C[C@]12CC[C@@H]3c4ccc(O)cc4CC[C@H]3[C@@H]1CC[C@@]2(O)/C=C/[125I]
[1]
  Deiodination: 2%
[2]
  Deiodination: 2.1%
[3]
  Deiodination: 1.7%
[4]
  Deiodination: 4.4%
[5]
  PDK: 175
[6]
  PDK: 72
[7]
  Change: -41%
  Uterus to blood ratio: 2.32
[8]
  PDK: 35
[9]
  PDK: 22
[10]
  PDK: 92
[11]
  PDK: 11
[12]
  PDK: 9
[13]
  PDK: 73
[14]
  PDK: 21
[15]
  PDK: 10
[16]
  PDK: 10
[17]
  PDK: 17
[18]
  PDK: 38
[19]
  PDK: 12
[20]
  PDK: 14
[21]
  PDK: 71
[22]
  PDK: 27
[23]
  PDK: 29
[24]
  PDK: 10
[25]
  PDK: 92
[26]
  PDK: 16
[27]
  PDK: 27
[28]
  PDK: 10
[29]
  PDK: 11
[30]
  PDK: 4
[31]
  PDK: 2870
[32]
  PDK: 2300
[33]
  PDK: 1331
[34]
  PDK: 106
[35]
  PDK: 55
[36]
  PDK: 49
[37]
  PDK: 25
[38]
  PDK: 28
[39]
  PDK: 8
[40]
  PDK: 30
[41]
  PDK: 11 and 13
[42]
  PDK: 4
[43]
  PDK: 108
[44]
  PDK: 43
[45]
  PDK: 39
[46]
  PDK: 245
